# Calls of active or inactive are those of the source. The rule behind the calls is not given here.
# Tested on: Escherichia coli
# Assay: Inhibition of quorum sensing in Escherichia coli JB357 expressing green fluorescent protein assessed as reduction of OHHL-induced GFP expression after 2 hrs by fluorescence assay relative to OHHL
# Method in brief: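 E. coli JB357 carrying Vibrio fischeri luxR-PluxI-gfp(ASV) reporter; OHHL at final 10, 20, 50 or 100 nM in culture medium, triplicate wells, with dihydropyrrol-2-one at 0–10 mg/mL. Incubated 2 h at 37 °C; GFP fluorescence read relative to solvent control (100%). ID40 taken for each OHHL level and plotted against OHHL. AIC40 is the gradient of the fit forced through origin (inhibitor mol : OHHL mmol).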
SMILES,Ratio,inhibition
CCCCCCC1=CC(=C(Br)Br)N(c2ccccc2)C1=O,248,–
CCCCC1=CC(=C(Br)Br)N(CCCC)C1=O,–,inactive
O=C1C=C(Br)/C(=C/Br)N1c1ccccc1,–,inactive
CC(C)CN1C(=O)C=C(Br)/C1=C/Br,–,inactive
CCCCCCC1=C(Br)/C(=C/Br)N(c2ccccc2)C1=O,–,inactive
CCCCCC(O)C1=CC(=C(Br)Br)N(Cc2ccccc2)C1=O (stereo unspecified),–,inactive
O=C1C=C(Br)C(=C(Br)Br)N1Cc1ccccc1,150,–
CCCC(Br)C1=CC(=C(Br)Br)N(c2ccccc2)C1=O (stereo unspecified),1.95,–
CCCCCCN1C(=O)C=C(Br)C1=C(Br)Br,–,inactive
CCCCCCC1=C(Br)/C(=C/Br)N(Cc2ccccc2)C1=O,–,inactive
CCCCCC(O)C1=CC(=C(Br)Br)N(c2ccccc2)C1=O (stereo unspecified),–,inactive
CCCCCCCCCCCCN1C(=O)C=C(Br)C1=C(Br)Br,–,inactive
CCCCCCC1=CC(=C(Br)Br)N(CCCC)C1=O,–,inactive
CC(C)CN1C(=O)C=C(Br)C1=C(Br)Br,65,–
CCCCCCCCN1C(=O)C=C(Br)/C1=C/Br,20,–
CCCCCC(Br)C1=CC(=C(Br)Br)N(Cc2ccccc2)C1=O (stereo unspecified),–,inactive
O=C1C=C(Br)C2(CBr)OCCN3C(=O)C=C(Br)C3(CBr)OCCN12 (stereo unspecified),78,–
CCCCC1=C(Br)/C(=C/Br)N(Cc2ccccc2)C1=O,–,inactive

SMILES,Ratio,inhibition
CCCCCCC1=C(Br)/C(=C/Br)N(CCCC)C1=O,–,inactive
CCCCC1=C(Br)/C(=C/Br)N(c2ccccc2)C1=O,–,inactive
CCCCCCN1C(=O)C=C(Br)/C1=C/Br,–,inactive
O=C1C=C(Br)C2(CBr)OCCCN3C(=O)C=C(Br)C3(CBr)OCCCN12 (stereo unspecified),112,–
CCCC(O)C1=CC(=C(Br)Br)N(c2ccccc2)C1=O (stereo unspecified),–,inactive
CCCCC1=CC(=C(Br)Br)N(Cc2ccccc2)C1=O,220,–
CCCCN1C(=O)C=C(Br)/C1=C/Br,19,–
CCCCC1=CC(=C(Br)Br)N(c2ccc(C)cc2)C1=O,–,inactive
CCCCCCCCN1C(=O)C=C(Br)C1=C(Br)Br,–,inactive
O=C1C=C(Br)/C(=C/Br)N1Cc1ccccc1,26,–
CCCC(Br)C1=CC(=C(Br)Br)N(Cc2ccccc2)C1=O (stereo unspecified),–,inactive
CCCCC1=C(Br)/C(=C/Br)N(CCCC)C1=O,279,–
CCCCC1=CC(=C(Br)Br)N(c2ccccc2)C1=O,97,–
CCCCCC(Br)C1=CC(=C(Br)Br)N(c2ccccc2)C1=O (stereo unspecified),–,inactive
CCCCCCC1=CC(=C(Br)Br)N(Cc2ccccc2)C1=O,140,–
CCCCCCCCCCCCN1C(=O)C=C(Br)/C1=C/Br,–,inactive
CCCC(O)C1=CC(=C(Br)Br)N(Cc2ccccc2)C1=O (stereo unspecified),–,inactive
CCCCN1C(=O)C=C(Br)C1=C(Br)Br,–,inactive
